We go through one compound from ChEMBL document CHEMBL1123129, “Hypolipidemic activity of indan-1,3-dione derivatives in rodents” (J Med Chem, 1985).

In test [1] the target is T1, 3-hydroxy-3-methylglutaryl-coenzyme A reductase (Mus musculus) (UniProt Q01237).
T1 sequence (whole entry): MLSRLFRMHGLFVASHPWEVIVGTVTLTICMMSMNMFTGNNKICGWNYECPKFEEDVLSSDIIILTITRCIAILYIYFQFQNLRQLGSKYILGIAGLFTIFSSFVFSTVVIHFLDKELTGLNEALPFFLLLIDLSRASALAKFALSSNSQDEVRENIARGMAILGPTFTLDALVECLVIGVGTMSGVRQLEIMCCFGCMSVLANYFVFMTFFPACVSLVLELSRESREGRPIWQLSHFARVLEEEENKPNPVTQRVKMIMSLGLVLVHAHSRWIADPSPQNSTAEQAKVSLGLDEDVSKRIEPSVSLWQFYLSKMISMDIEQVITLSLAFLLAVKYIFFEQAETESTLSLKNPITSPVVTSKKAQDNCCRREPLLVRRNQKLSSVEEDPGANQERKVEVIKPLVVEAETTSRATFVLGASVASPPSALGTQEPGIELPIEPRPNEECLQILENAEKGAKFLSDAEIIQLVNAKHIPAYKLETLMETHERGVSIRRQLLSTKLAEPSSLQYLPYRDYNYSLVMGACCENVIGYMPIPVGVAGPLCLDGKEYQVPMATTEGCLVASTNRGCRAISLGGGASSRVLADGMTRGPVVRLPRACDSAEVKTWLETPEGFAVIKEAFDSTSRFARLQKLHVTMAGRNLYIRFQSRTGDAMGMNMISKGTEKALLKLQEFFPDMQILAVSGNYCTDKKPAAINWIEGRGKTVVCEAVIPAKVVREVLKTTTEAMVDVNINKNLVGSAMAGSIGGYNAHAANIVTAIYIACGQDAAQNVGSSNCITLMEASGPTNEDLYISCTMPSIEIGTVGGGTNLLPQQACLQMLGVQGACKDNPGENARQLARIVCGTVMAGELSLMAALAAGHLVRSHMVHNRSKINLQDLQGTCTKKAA
Put plainly: In Vitro evaluation for the CF1 liver enzyme activity on HMG-CoA reductase at concentration 50 uM. In short, it runs like this:
(§1)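 Liver was taken from CF1 male mice and made into 10% homogenates, which were incubated with test compound at 50, 100 or 200 µM. Each enzyme was assayed by its literature method, and protein was measured by Lowry. N = 6. Activity is expressed as % of untreated control ± SD.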

Test [2] deals with Mus musculus. As to the kind of experiment: In Vivo effect for the hypolipidemic activity on Hepatic lipoprotein lipase in CF1 mice after 16 days administered orally at a dose of 20 mg/kg. The test is classed as functional. As to conditions: route oral. In short, it runs like this:
(§2)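 CF1 male mice are dosed orally at 10–60 mg/kg per day for 16 days, with 1% CMC as the control vehicle. Liver is homogenized at 10% in 0.25 M sucrose + 0.001 M EDTA, pH 7.2. Enzymes are assayed by literature methods, with Lowry protein. Activity is given as % of control (X ± SD, N = 6), with p from Student's t test.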

Test [3] relates to Rattus norvegicus. Put plainly: Compound was evaluated for the hypolipidemic activity at 20 mg/kg per day orally for 14 days on phospholipids content in rat LDL. The test is classed as functional. As to conditions: route oral. In short, it runs like this:
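Male Sprague–Dawley rats (~300 g) were dosed orally each day. Blood was drawn from the abdominal vein. Lipoprotein fractions (chylomicron, VLDL, LDL, HDL) were separated by the Hatch–Lees and Havel methods. Each fraction was assayed for cholesterol, triglyceride (enzymatic kit), neutral lipids, phospholipids and Lowry protein. Values are % of 1% CMC vehicle control, N = 6.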

The subject of test [4] is Mus musculus. Put plainly: Hypolipidemic activity in CF1 male mice at a dose of 20 mg/kg per day, serum cholesterol measured on the 9th day. The test is classed as functional. In short, it runs like this:
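CF1 male mice (~30 g) were given 20 mg/kg per day ip at 11:00 a.m.; N = 6 per group. Tail-vein serum was collected in nonheparinized microcapillaries. Cholesterol was measured on days 9 and 16 by modified Liebermann–Burchard on duplicate 25 µL samples. Triglyceride was measured on day 16 in a separate group, duplicate 50 µL. Values are % control ± SD; Student's t test.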

Test [5] deals with T2, ATP-citrate synthase (Mus musculus) (UniProt Q91V92).
T2 sequence (whole entry): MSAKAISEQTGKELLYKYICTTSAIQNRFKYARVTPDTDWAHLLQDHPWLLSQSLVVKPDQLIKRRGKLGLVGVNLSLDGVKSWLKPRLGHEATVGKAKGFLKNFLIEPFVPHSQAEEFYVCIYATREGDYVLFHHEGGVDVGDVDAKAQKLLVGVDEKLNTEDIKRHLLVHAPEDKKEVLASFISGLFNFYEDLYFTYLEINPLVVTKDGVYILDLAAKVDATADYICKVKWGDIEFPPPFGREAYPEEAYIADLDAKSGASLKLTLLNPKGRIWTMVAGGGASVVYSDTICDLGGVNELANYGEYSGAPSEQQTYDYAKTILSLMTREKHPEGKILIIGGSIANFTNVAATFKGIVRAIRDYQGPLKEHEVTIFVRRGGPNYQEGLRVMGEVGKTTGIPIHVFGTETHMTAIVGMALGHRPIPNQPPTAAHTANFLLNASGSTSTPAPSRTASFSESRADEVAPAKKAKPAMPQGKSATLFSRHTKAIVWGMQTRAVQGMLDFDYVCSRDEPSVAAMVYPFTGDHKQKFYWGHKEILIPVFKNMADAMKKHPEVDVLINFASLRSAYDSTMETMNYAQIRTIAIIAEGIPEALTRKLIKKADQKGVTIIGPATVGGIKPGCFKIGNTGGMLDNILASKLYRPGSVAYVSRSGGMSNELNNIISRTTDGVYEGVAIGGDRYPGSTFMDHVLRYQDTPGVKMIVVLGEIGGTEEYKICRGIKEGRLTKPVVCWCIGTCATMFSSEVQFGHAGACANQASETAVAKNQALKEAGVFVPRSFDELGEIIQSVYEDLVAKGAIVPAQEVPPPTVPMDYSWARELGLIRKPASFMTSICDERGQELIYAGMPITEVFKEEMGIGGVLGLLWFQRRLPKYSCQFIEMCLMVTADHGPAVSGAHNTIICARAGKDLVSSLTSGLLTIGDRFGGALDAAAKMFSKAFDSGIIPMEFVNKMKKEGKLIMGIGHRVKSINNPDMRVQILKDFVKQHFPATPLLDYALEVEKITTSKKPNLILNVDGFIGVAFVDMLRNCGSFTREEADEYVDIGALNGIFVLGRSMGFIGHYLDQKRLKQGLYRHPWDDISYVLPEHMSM
Put plainly: In Vitro evaluation for the CF1 liver enzyme activity on ATP-Citrate Lyase exchange at concentration 200 uM. An outline of the steps:
as §1

For test [6], the target named is Acetyl-coenzyme A synthetase, cytoplasmic (Mus musculus) (UniProt Q9QXG4). Put plainly: In Vivo effect for the hypolipidemic activity on Acetyl-coenzyme A synthetase in CF1 mice after 16 days of oral administration at a dose of 20 mg/kg. Also noted: dose 20 mg/kg. The test is classed as functional, organism-based. An outline of the steps: as §2
Acetyl-coenzyme A synthetase, cytoplasmic (Mus musculus), sequence (Q9QXG4 whole entry): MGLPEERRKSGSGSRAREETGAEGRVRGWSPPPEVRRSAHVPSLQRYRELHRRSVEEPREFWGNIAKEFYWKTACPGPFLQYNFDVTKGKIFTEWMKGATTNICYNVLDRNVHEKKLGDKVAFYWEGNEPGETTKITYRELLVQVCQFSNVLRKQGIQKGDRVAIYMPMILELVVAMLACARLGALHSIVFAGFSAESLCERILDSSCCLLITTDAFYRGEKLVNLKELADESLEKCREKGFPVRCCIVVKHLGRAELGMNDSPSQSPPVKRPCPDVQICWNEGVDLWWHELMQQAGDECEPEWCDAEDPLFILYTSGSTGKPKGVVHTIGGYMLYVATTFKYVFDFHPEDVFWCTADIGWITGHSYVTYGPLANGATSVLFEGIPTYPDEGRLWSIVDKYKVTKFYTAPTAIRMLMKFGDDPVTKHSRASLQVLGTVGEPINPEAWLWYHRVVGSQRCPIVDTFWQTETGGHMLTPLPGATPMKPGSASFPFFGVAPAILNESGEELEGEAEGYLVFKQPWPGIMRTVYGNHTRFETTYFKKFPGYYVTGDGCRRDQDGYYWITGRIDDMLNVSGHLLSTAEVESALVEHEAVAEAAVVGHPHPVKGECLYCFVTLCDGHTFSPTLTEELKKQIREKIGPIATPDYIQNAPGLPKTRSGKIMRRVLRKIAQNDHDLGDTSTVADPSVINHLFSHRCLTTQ
Test [7] has as its system Rattus norvegicus. Put plainly: Compound was evaluated for the hypolipidemic activity at 20 mg/kg per day orally for 14 days on triglycerides content in rat liver. The test is classed as functional. As to conditions: route oral. In short, it runs like this:
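Male Sprague–Dawley rats were dosed orally for 14 days. Liver, small intestine and a 24-h fecal collection were lipid-extracted. Extracts were assayed for cholesterol (modified Liebermann–Burchard), triglyceride (enzymatic kit), neutral lipids, phospholipids and protein. Values are % of 1% CMC vehicle control, mean ± SD, N = 6.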

As to `COc1ccc(C2C(=O)c3ccccc3C2=O)cc1` [ANISINDIONE], the Control in test [1] came to 107%; in test [2], 82%; in test [3], 204%; in test [5], 52%; in test [6] it was 72%; in test [7], 37%. Further, the “Serum cholesterol, % of control” value in test [4] is 58%.
